# High-throughput results (PubChem BioAssay)
# In the library only some 1.5% were active in any assay of this set; here they are far more common.
# EBI2 block: EBI2 receptor antagonists, beta-arrestin recruitment, primary screen, cell-based, luminescence, 7a,25-OHC stimulation, uHTS; G-protein coupled receptor 183 (Homo sapiens), P32249; 7a,25-OHC stimulated; inhibition, % at 5 µM; actives 0.81% (n = 360,000); AID 651636, 2012; in the data active = inhibition above about 38%;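 note: enzyme fragment complementation signal reports receptor beta-arrestin coupling in cells; 0% = agonist plus DMSO wells and 100% = wells without agonist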
# CCR6 antag: CCR6 receptor antagonists, primary screen, cell-based, CHO-K1, luminescence, beta-arrestin, uHTS; C-C chemokine receptor type 6 (Homo sapiens), P51684; CHO-K1 CCR6 PathHunter beta-arrestin, CCL20-stimulated; inhibition, % at 20 µM; actives 0.49% (n = 340,000); AID 493098, 2011;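 active = compounds whose inhibition of the agonist-driven luminescence signal at 20 µM reaches about 50%, limit read from the data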;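 note: cells stimulated with CCL20 at 14 nM final; plate controls were DMSO with CCL20 for no effect and DMSO without agonist for full effect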
# Target sequence (P51684 whole entry, looked up): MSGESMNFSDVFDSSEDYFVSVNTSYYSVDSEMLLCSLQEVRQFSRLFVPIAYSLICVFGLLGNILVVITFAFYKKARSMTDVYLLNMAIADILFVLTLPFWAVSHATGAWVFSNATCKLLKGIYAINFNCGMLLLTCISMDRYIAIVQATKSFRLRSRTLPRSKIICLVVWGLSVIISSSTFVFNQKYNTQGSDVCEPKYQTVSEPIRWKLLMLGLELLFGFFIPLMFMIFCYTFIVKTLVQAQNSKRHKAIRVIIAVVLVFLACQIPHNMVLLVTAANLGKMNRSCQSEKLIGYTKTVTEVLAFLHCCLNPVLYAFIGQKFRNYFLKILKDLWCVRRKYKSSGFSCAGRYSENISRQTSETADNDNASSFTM
# APJ ag: agonists of human apelin receptor APJ, primary screen, CHO-K1 cells, PathHunter beta-arrestin, luminescence. actives 0.11% (n = 330,000). P35414. activation, % at 20 µM. 0% DMSO wells, 100% apelin;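 active = activation more than six SD over the plate average, tested at 20 µM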;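 note: 0% = DMSO alone and 100% = apelin-13 at 10 nM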
#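 system = engineered CHO-K1 APJ arrestin reporter cells | input = 1000 cells per well | timing = overnight seeding, 90 min compound at 25 °C, 1 h detection | measured by = enzyme-fragment complementation luminescence | read-out = beta-arrestin recruitment to APJ as agonist activity, luminescent signal | control set = negative DMSO alone, positive Apelin-13 at 10 nM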
# CXCR6 block: CXCR6 receptor inhibitors, primary screen, cell-based, beta-arrestin, luminescence, CHO-K1 PathHunter, 1536-well | C-X-C chemokine receptor type 6 (Homo sapiens), O00574 | AID 602244, 2012 | inhibition, % at 20 µM | actives 0.36% (n = 360,000); in the data active = inhibition above about 34%, passing the limit was not always enough;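 note: antagonist mode with CXCL16 agonist at 10 nM final; 0% = 10 nM CXCL16 with DMSO and 100% = unstimulated wells without agonist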
# APJ antagonist: antagonists of human apelin receptor APJ, primary screen, CHO-K1 cells, beta-arrestin complementation, luminescence. P35414. inhibition, % at 20 µM. actives 0.32% (n = 330,000);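 active = inhibition above about 40% at 20 µM, limit read from the data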;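 note: cells challenged with 10 nM apelin-13 agonist together with compound; plate controls were apelin-13 plus DMSO wells for no effect and DMSO wells lacking apelin-13 for full effect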
# APJ antag confirm: APJ antagonists blocking beta-arrestin recruitment, confirmation, cell-based, luminescence, single concentration, uHTS hits; shares compounds with APJ antagonist; antagonist mode; inhibition, % at 20 µM; actives 66% (n = 950); in the data active = inhibition above about 50%
# Numbers without * were called inactive; · = no result shown.
SMILES,EBI2 block,CCR6 antag,APJ ag,CXCR6 block,APJ antagonist,APJ antag confirm
CCc1nc2ccc(C(=O)Nc3cc(-c4ccccc4)ccc3OC)cn2c1N(C)CCCc1ccccc1,27,·,·,14,·,·
COc1ccc(C2=NN(C(=O)CSc3ncccn3)C(c3ccc(OC)cc3)C2)cc1 (configuration not stated),4,20,1,1,-9,·
NS(=O)(=O)c1ccc(NC(=O)COC(=O)CCc2nc3ccccc3c(=O)[nH]2)cc1,3,3,-4,6,45*,31
O=C1c2cccc3c(Nc4ccccc4Cl)c([N+](=O)[O-])cc(c23)C(=O)N1CCO,13,65*,-7,40*,53*,84*
COc1ccc(S(=O)(=O)NNc2nc(C)cc(C)n2)cc1Br,7,30,-18,21,54*,52*
CC(C)C(OC(=O)c1oc2ccccc2c1CSC1CCCCC1)C(=O)NC(N)=O (configuration not stated),·,·,-4,·,-7,·
Cc1ccc(C)c2nc3sc(C(=O)N4CCCc5ccccc54)c(N)c3cc12,75*,47,-17,38,59*,58*
O=C(c1ccccc1)N1CCN(c2ncnc3c2cnn3-c2ccccc2)CC1,-5,3,7,-6,12,·
NNc1nc(-c2ccccc2)c2cc(Br)ccc2n1,4,22,-7,-19,32,·
Oc1ccc(N=Nc2ccc3c(c2)OCCO3)c2cccnc12,10,51*,-10,36,52*,71*
Cc1oc(-c2cccs2)nc1CN1CCN(Cc2ccc(F)c(F)c2)C(CCO)C1 (configuration not stated),3,-2,-6,5,-19,·
C[C@H](CO)N1C[C@H](C)[C@@H](CN(C)C(=O)NC2CCCCC2)Oc2ccc(NC(=O)Nc3ccccc3)cc2C1=O,-6,8,0,-3,15,·
CCCOc1cccc(C2C(C(=O)c3cc4ccccc4o3)=C(O)C(=O)N2c2cc(C)on2)c1 (configuration not stated),-2,5,-4,-2,47*,35
COC(=O)C1NN=C(C(=O)c2ccccc2)C1c1ccccc1 (configuration not stated),-3,13,-2,-3,19,·
Cc1ccc(NC(=O)C2CCN(S(=O)(=O)c3ccc4c(c3)OCCCO4)CC2)nc1,-8,2,-2,-11,16,·
COc1cccc(N=Nc2ccc3cccnc3c2O)c1,32,42,-10,21,61*,61*
COc1cccc(NC(=O)COC(=O)CCSc2ccccc2)c1,7,9,-4,-3,4,·
CN(C)c1ccc(N=Nc2ccc(S(=O)(=O)O)cc2)c2ccccc12,12,62*,-8,42*,41*,92*
COc1ccc(N=Nc2ccc(O)c3ncccc23)cc1,12,38,-9,23,46*,84*
COc1ccc(C(=O)NCc2nnc(SCC(=O)N3CCCC3)o2)cc1OC,-5,13,-4,-2,-29,·
CN1CCCC(OC(=O)c2cc(Cl)ccc2Cl)C1 (configuration not stated),5,-10,-2,-5,-2,·
COc1ccc(NC(=O)CS(=O)(=O)c2ccc(C)cc2)c(OC)c1,-12,2,-3,7,110*,17
Cc1ccc(NC(=O)CCNS(=O)(=O)c2ccc3c(c2)CCC(=O)N3)c(Br)c1,0,4,-2,-1,41*,-8
COc1ccc(C(=O)Nc2ccc(Cl)c(S(=O)(=O)Nc3ccccc3OC)c2)cc1,2,21,0,0,41*,23
COc1ccc(NC(=O)COC(=O)CCc2nc3ccccc3c(=O)[nH]2)c(OC)c1,-8,-1,2,-1,41*,31
SMILES,EBI2 block,CCR6 antag,APJ ag,CXCR6 block,APJ antagonist,APJ antag confirm
O=C(NNC(=S)Nc1ccccc1)NNC(=S)Nc1ccccc1,14,56*,-11,28,44*,88*
COc1cccc2cc(C(=O)C3=C(O)C(=O)N(CCN4CCOCC4)C3c3cccs3)oc12 (configuration not stated),6,13,-12,4,56*,12
COc1ccc(-c2csc(NC(=S)NC(=O)c3cc4ccccc4o3)n2)cc1Br,-3,41,-3,5,45*,9
CCCCCCCc1ccc(C2NC(=S)NC3=C2C(=O)c2ccccc23)cc1 (configuration not stated),·,13,-5,·,56*,23
COc1ccc(C(=O)N(Cc2ccco2)Cc2cccs2)c(O)c1,-2,11,-9,4,19,·
Cc1cc(C)c2[nH]c(O)c(N=NC(=S)NCC3CCCO3)c2c1 (configuration not stated),7,22,2,18,23,·
Fc1cc2ncn(Cc3ccccc3)c2cc1F,-6,1,-4,-4,61*,-23
CN1C(=O)/C(=C/c2ccc(O)c([N+](=O)[O-])c2)N(C)C1=S,3,57*,-8,43*,46*,85*
CC(C)=NOCC(=O)Nn1c(COc2c(C)cccc2C)nc2ccccc2c1=O,-12,13,-1,-1,-5,·
C[C@@H](CO)NC(=O)c1nc[nH]c1C(=O)N[C@H](C)c1ccccc1,6,·,·,1,·,·
O=C(O)c1cccc2c1C(=O)c1ccccc1-2,10,-8,5,-11,-8,·
Cc1ccccc1-c1nnc(-c2ccc(Br)cc2)o1,16,11,0,-7,-11,·
O=C(CNS(=O)(=O)c1ccccc1)OCC(=O)c1cccc([N+](=O)[O-])c1,3,47,-4,31,46*,87*
Cc1nn(CC(=O)NCCCc2ccccc2)c(=O)c2cc3occc3n12,12,8,-1,4,41*,-2
CCc1ccc(C(=O)NNc2ccc(Cl)cc2)cc1,36,19,-11,7,51*,60*
COc1cc(C=C2C(=O)OC(c3ccccc3)OC2=O)cc(Br)c1O (configuration not stated),-2,16,0,5,5,·
CN(C)CCCNC(=O)c1ccc(-c2nc(-c3ccc(Cl)cc3)cs2)cc1,22,82*,0,14,52*,94*
O=C(/C=C/c1cccs1)N1CCOCC1,-9,1,-2,8,7,·
CCOc1ccc(N=C2C(=O)Nc3ccc(C)c(Br)c32)cc1,11,102*,-15,73*,79*,146*
C=CCN1C(=O)C(=O)N(CC(=O)NCC(=O)Nc2ccc(F)c(F)c2F)C1=O,-2,0,-3,-5,6,·
